This note sets out measurements from ChEMBL document CHEMBL1152741, “Discovery, design, and synthesis of anti-metastatic lead phenylmethylene hydantoins inspired by marine natural products” (Bioorg Med Chem, 2009).

Calls of active or inactive are those of the source. The calls are words filed in the database; no cut-off is given here.

Broadly, the EC50 is the concentration that produces a half-maximal response.

Assay [1] concerns PC-3M. Briefly: Antiinvasive activity in human PC3M cells expressing CTR assessed as change in core spheroid at => 100 uM after 48 hrs by spheroid disaggregation assay. In kind it is functional, cell-based.
A short description of assay [2]: Antimetastatic activity against human PC3M cells expressing CTR assessed as reduction in migration area at 200 uM after 48 hrs by spheroid disaggregation assay. In kind it is functional, PC-3M. A digest of the protocol:
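PC-3M-CT+ cells (which secrete calcitonin and carry CTR) are formed into spheroids from 5 × 10^4/mL cells in serum-free RPMI 1640. Plates are rocked 2 days at 37°C, giving spheroids of 150–300 μm. Single spheroids are placed on ECM-coated wells in serum-free medium, with t = 0 set at 1 h. They are photographed, kept 48 h at 37°C, then fixed and Diff-Quik stained. Radial migration distance is measured by micrometer after subtracting the initial diameter. Compounds are tested at 200 μM.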

For assay [3], the system named is PC-3M. Briefly: Cytotoxicity against human PC3M cells assessed as cell viability up to 50 uM by MTT assay. In kind it is functional, cell-based.
Assay [4] can be described thus: Antiinvasive activity in human PC3M cells expressing CTR assessed as inhibition of calcitonin-induced cell migration after 24 hrs by spheroid disaggregation assay. In kind it is functional, cell-based. The conditions noted are these: PC-3M.

Regarding `Cc1ccc(/C=C2\NC(=O)NC2=O)c(F)c1F`, the outcome in assay [1] was inactive. For the same compound, in assay [2], the Activity is 175 um.

As to `O=C1NC(=O)/C(=C/c2cccc(-c3ccccc3)c2)N1`, the outcome in assay [1] was inactive. Also, in assay [2], the Activity was 76 um.

`O=C1NC(=O)/C(=C/c2ccc(O)cc2)N1` [4-HYDROXYPHENYLMETHYLENE HYDANTOIN]: the outcome in assay [3] and in assay [1] was inactive. Besides, the EC50 in assay [4] came to 150 µM.

On to `O=C1NC(=O)/C(=C/c2ccc(-c3cccs3)cc2)N1`, for which, in assay [1], the result was inactive. The Activity in assay [2] came out at 39 um.

As to `CCSc1ccc(/C=C2\NC(=O)NC2=O)cc1`, the result in assay [1] was inactive. Besides, in assay [2], the Activity was found to be 15.5 um. In addition, in assay [4], the EC50 turned out to be 30 µM.

For the compound `O=C1NC(=O)/C(=C/c2ccccc2-c2ccccc2)N1`, the outcome in assay [1] was inactive. Moreover, the Activity in assay [2] amounted to 56 um.

In the case of `O=C1NC(=O)/C(=C/c2ccccc2-c2cccs2)N1`, the result in assay [1] was inactive. For the same compound, the Activity in assay [2] worked out at 50 um.

Consider `N#Cc1cccc(/C=C2\NC(=O)NC2=O)c1`, for which the outcome in assay [1] was inactive. Further, the Activity in assay [2] is recorded as 195 um.
